The record followed here is ChEMBL document CHEMBL1158991, “Cytotoxic and antimalarial constituents of the roots of Eurycoma longifolia” (J Nat Prod, 1991).

Assay [1] deals with Plasmodium falciparum. Kind of assay: Antimalarial activity against Plasmodium falciparum W2 in human erythrocytes after 24 hrs by [3H]hypoxanthine uptake. It counts as functional, organism-based. The procedure, abridged:
(§1)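 P. falciparum (D-6 chloroquine-sensitive, W-2 chloroquine-resistant) kept in type A+ human erythrocytes, RPMI-1640 with 32 mM NaHCO3, 35 mM HEPES and 10% heat-inactivated A+ plasma, 5% O2/5% CO2/90% N2, 37°. Assay: 0.5–1.0% parasitemia, 1.0% hematocrit, triplicates over 7-5000 ng/ml, 24 h. Then 0.5 µCi [3H]-hypoxanthine added for a further 18-24 h. Uninfected-cell dpm subtracted. IC50 by linear regression.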

Assay [2] is described as follows: Cytotoxicity against human KBV1 cells. It counts as functional. The note with it: KB-V1, read-out: ED50 (the source's name).
The nature of assay [3]: Cytotoxicity against human breast cancer cells. Type of assay: functional. The settings on record: Cancer cell lines, read-out: ED50 (the source's name).
Assay [4] can be described thus: Cytotoxicity against human colon cancer cells. It counts as functional. The note with it: Cancer cell lines, read-out: ED50 (the source's name).
Assay [5] in a line: Cytotoxicity against human fibrosarcoma cells. Type of assay: functional. The note with it: Fibrosarcoma cell, read-out: ED50 (the source's name).
Assay [6] can be described thus: Cytotoxicity against human melanoma cells. It counts as functional. The settings on record: Melanoma cell, read-out: ED50 (the source's name).
Assay [7] deals with Plasmodium falciparum. Kind of assay: Antimalarial activity against Plasmodium falciparum D6 in human erythrocytes after 24 hrs by [3H]hypoxanthine uptake. It counts as functional, organism-based. Put shortly:
as §1

A short description of assay [8]: Cytotoxicity against human lung cancer cells. It counts as functional. The settings on record: Cancer cell lines, read-out: ED50 (the source's name).
The test system of a further assay is KB. Kind of assay: Cytotoxicity against human KB cells. Type of assay: functional. The settings on record: read-out: ED50 (the source's name).
The test system of a further assay is P388. In words: Cytotoxicity against mouse P388 cells. It counts as functional. The settings on record: read-out: ED50 (the source's name).

Values after ≈ are worked out from the molar mass of the structure shown. Bounds are passed on as bounds.

Consider `C=C1[C@@H](O)[C@@]2(O)OC[C@]34[C@H]2[C@@]2(C)[C@H](O)C(=O)C=C(C)[C@@H]2C[C@H]3OC(=O)[C@H](O)[C@@]14O` [EURYCOMANONE], for which the values for the 50% inhibitory concentration (IC50) in the assay with Plasmodium falciparum [1] and in the assay on Plasmodium falciparum [7] were 0.0481 µg/mL (≈ 0.118 µM) and 0.0477 µg/mL (≈ 0.117 µM), respectively. Besides, the EC50 in [2] came out at 0.8 µg/mL (≈ 1.96 µM); in assay [3], 1.1 µg/mL (≈ 2.69 µM); in assay [4] it was 1.2 µg/mL (≈ 2.94 µM); in assay [5], 0.2 µg/mL (≈ 0.49 µM); in assay [6], 8.2 µg/mL (≈ 20.1 µM); in assay [8], 14.3 µg/mL (≈ 35 µM). Besides, the EC50 in the assay with KB was 1.9 µg/mL (≈ 4.65 µM); with P388, above 20 µg/mL.
Take `O=c1ccc2c3c(cc[n+]2[O-])c2ccc(O)cc2n13`: the EC50 in assay [2] was above 20 µg/mL; in [3], 3.5 µg/mL (≈ 13.9 µM); in assay [4] it was 7.5 µg/mL (≈ 29.7 µM); in assay [5], 4.9 µg/mL (≈ 19.4 µM); in [6], 7 µg/mL (≈ 27.8 µM); in [8] it was 5.1 µg/mL (≈ 20.2 µM). Besides, the EC50 with KB was 4.8 µg/mL (≈ 19 µM); in the assay on P388, 12 µg/mL (≈ 47.6 µM).
`OC(c1cc(C(F)(F)F)nc2c(C(F)(F)F)cccc12)C1CCCCN1` (configuration not stated) [MEFLOQUINE]: the IC50 (usually the concentration that inhibits the measured activity by half) in the assay on Plasmodium falciparum [7] is 0.0095 µg/mL (≈ 0.0251 µM).
Take `C[C@@H]1CC[C@H]2[C@@H](C)C(=O)O[C@@H]3O[C@@]4(C)CC[C@@H]1[C@]32OO4` [ARTEMISININ]: the IC50 in the assay with Plasmodium falciparum [1] came to 0.0018 µg/mL (≈ 0.00638 µM); in the assay with Plasmodium falciparum [7] it was 0.0027 µg/mL (≈ 0.00956 µM).
For the compound `O=c1ccc2nccc3c4ccc(O)cc4n1c23`, the EC50 in assay [2] was above 20 µg/mL; in assay [3], 2.6 µg/mL (≈ 11 µM); in assay [4], 4.8 µg/mL (≈ 20.3 µM); in assay [5], 3.5 µg/mL (≈ 14.8 µM); in assay [6], 5.4 µg/mL (≈ 22.9 µM); in [8], 3.8 µg/mL (≈ 16.1 µM). Further, the EC50 in the assay with KB was found to be 2 µg/mL (≈ 8.47 µM); with P388, 1.5 µg/mL (≈ 6.35 µM).
Regarding `COc1ccc2c3cc[n+]([O-])c4ccc(=O)n(c2c1)c34`, the EC50 in [2] is above 20 µg/mL; in [3], 6 µg/mL (≈ 22.5 µM); in assay [4] it was 8.1 µg/mL (≈ 30.4 µM); in assay [5], 4.5 µg/mL (≈ 16.9 µM); in assay [6], 6.5 µg/mL (≈ 24.4 µM); in assay [8], 5.2 µg/mL (≈ 19.5 µM). Moreover, the figures for the EC50 in the assay on KB and in the assay on P388 were 3.8 µg/mL (≈ 14.3 µM) and 11.7 µg/mL (≈ 43.9 µM), respectively.
Regarding `COc1ccc2c3ccnc4ccc(=O)n(c2c1)c43`, in the assay on P388, the EC50 amounted to 1.4 µg/mL (≈ 5.59 µM).
Consider `C=C[C@H]1CN2CC[C@H]1C[C@H]2[C@H](O)c1ccnc2ccc(OC)cc12` [QUININE], for which the 50% inhibitory concentration (IC50) was determined as 0.114 µg/mL (≈ 0.353 µM) with Plasmodium falciparum [1] and 0.0194 µg/mL (≈ 0.0598 µM) in the assay with Plasmodium falciparum [7].
For `COc1ccc2c(c1)[nH]c1c(CCC(=O)O)nccc12`, in that order: 2.98 µg/mL (≈ 11 µM) and 3.14 µg/mL (≈ 11.6 µM).
